By IC50 is commonly meant the concentration at which inhibition is half-maximal. A word on the GI50: it is the concentration giving 50% growth inhibition. Higher therefore signals less potent growth inhibition.

Structures are written as SMILES. Active and inactive are the calls of the source. The calls are words filed in the database; no cut-off is given here.

The target of data set [1] is T1, Polyunsaturated fatty acid 5-lipoxygenase (Homo sapiens, UniProt P09917).
T1 sequence (P09917 whole entry): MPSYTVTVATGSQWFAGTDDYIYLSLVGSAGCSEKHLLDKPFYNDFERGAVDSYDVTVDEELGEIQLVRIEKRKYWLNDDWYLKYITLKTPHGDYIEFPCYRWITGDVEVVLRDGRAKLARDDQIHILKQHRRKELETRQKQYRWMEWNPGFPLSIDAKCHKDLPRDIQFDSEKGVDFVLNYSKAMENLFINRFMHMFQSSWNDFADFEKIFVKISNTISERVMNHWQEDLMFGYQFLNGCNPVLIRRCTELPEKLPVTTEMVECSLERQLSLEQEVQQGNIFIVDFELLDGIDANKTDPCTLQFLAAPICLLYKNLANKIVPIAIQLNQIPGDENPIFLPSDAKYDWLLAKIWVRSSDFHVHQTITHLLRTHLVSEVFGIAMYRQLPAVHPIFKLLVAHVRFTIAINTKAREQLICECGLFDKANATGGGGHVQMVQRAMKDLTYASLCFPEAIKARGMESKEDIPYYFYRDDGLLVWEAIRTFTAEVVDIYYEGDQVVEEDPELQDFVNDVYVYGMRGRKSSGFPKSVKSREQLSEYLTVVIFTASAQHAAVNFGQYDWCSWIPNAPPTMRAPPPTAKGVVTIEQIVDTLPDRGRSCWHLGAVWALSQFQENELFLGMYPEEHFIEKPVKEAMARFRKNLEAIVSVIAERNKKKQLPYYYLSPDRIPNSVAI
In words: Inhibition of 5-LOX. The method in brief:
(§1)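 Purified 5-LOX, activity measured polarographically by Clark oxygen electrode as rate of O2 decrease. Enzyme in 100 mM phosphate pH 6.3, 3 mL final, with compound (DMSO stocks, various concentrations); reaction started with arachidonic acid 133 μM, 25 °C; maximal slope used. IC50 from concentration–inhibition curve; each assay repeated thrice.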

Data set [2] has as its system Mus musculus. In words: Antiinflammatory activity against LPS-induced inflammation in BALB/c mouse acute lung injury model assessed as reduction in macrophage count in bronchoalveolar lavage fluid at 50 mg/kg, ip administered 1 hr prior to LPS challenge measured after 12 hrs by Wright-Giemsa staining based hemocytometry. Type of data set: functional, organism-based. More on the design: dose 50 mg/kg. The method in brief:
(§2)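 Male BALB/c mice (20–25 g, 6/group), intratracheal LPS 1 mg/kg in PBS under ketamine/xylazine, compound 50 mg/kg ip 1 h prior. At 12 h, lavage three times with 0.5 mL PBS via tracheal cannula; pellet resuspended; total cells by hemocytometer; differentials from ≥200 cells on Wright–Giemsa smear. Mean ± SEM, unpaired t-test.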

The subject of data set [3] is Mus musculus. In words: Antiinflammatory activity against LPS-induced inflammation in BALB/c mouse acute lung injury model assessed as reduction in protein level in bronchoalveolar lavage fluid at 50 mg/kg, ip administered 1 hr prior to LPS challenge measured after 12 hrs by Bradford assay. More on the design: dose 50 mg/kg. The class given is functional, organism-based. The method in brief:
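Mouse LPS lung-injury model as described (BALB/c males, intratracheal LPS 1 mg/kg, compound 50 mg/kg ip 1 h beforehand). BAL fluid collected 12 h post-challenge, centrifuged 3000 rpm 10 min at 4 °C; supernatant stored −70 °C; protein by Bradford, expressed as mg/mL BALF. Six mice per group.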

Data set [4] has as its system Mus musculus. In words: Antiinflammatory activity against LPS-induced inflammation in BALB/c mouse acute lung injury model assessed as reduction in total cell count bronchoalveolar lavage fluid at 50 mg/kg, ip administered 1 hr prior to LPS challenge measured after 12 hrs by Wright-Giemsa staining based hemocytometry. The class given is functional, organism-based. More on the design: dose 50 mg/kg. A digest of the protocol: as §2

Data set [5] relates to Mus musculus. In words: Antiinflammatory activity against LPS-induced inflammation in BALB/c mouse acute lung injury model assessed as reduction in wet/dry ratio of lung at 50 mg/kg, ip administered 1 hr prior to LPS challenge measured after 12 hrs. The class given is functional, organism-based. More on the design: dose 50 mg/kg. The method in brief:
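In BALB/c males given intratracheal LPS (1 mg/kg) after ip dosing at 50 mg/kg 1 h earlier, left lungs excised at 12 h, rinsed thrice in PBS, blotted, weighed, oven-dried at 72 °C for 36–48 h and reweighed; wet/dry ratio indicates edema. Six mice per group.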

The test system of data set [6] is Mus musculus. In words: Antiinflammatory activity against LPS-induced inflammation in BALB/c mouse acute lung injury model assessed as reduction in alveolar wall thickening at 50 mg/kg, ip administered 1 hr prior to LPS challenge measured after 12 hrs by hematoxylin and eosin staining based light microscopy.
In data set [7] the test system is Mus musculus. In words: Antiinflammatory activity against LPS-induced inflammation in BALB/c mouse acute lung injury model assessed as reduction in neutrophil count in bronchoalveolar lavage fluid at 50 mg/kg, ip administered 1 hr prior to LPS challenge measured after 12 hrs by Wright-Giemsa staining based hemocytometry. Type of data set: functional, organism-based. Further details: dose 50 mg/kg. The method in brief: as §2

Data set [8] relates to Mus musculus. In words: Antiinflammatory activity against LPS-induced inflammation in BALB/c mouse acute lung injury model assessed as reduction in inflammatory cells infiltration at 50 mg/kg, ip administered 1 hr prior to LPS challenge measured after 12 hrs by hematoxylin and eosin staining based light microscopy. Further details: dose 50 mg/kg. The class given is functional, organism-based. The method in brief:
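Male BALB/c mice (20–25 g, 6/group, fasted 8 h) anesthetized with ketamine/xylazine; LPS 25 μg (1 mg/kg) intratracheal in 50 μL PBS; test agent 50 mg/kg ip 1 h before; PBS vehicle controls. At 12 h right lungs inflated, fixed in 10% buffered formaldehyde, paraffin-embedded, H&E stained; infiltration and wall thickening judged by light microscopy.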

Data set [9] concerns the target T1, Polyunsaturated fatty acid 5-lipoxygenase. In words: Inhibition of 5-LOX assessed as decrease in oxygen concentration using arachidonic acid as substrate by polarigraphic method with Clark's oxygen electrode. A digest of the protocol: as §1
The test system of another data set is MDA-MB-231. In words: Growth inhibition of human MDA-MB-231 cells after 48 hrs by MTT assay. The class given is functional. The conditions noted are these: MDA-MB-231, 48 h. A digest of the protocol: (§3)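 Cells kept in RPMI-1640 + 10% heat-inactivated FBS, penicillin/streptomycin, 2 mM glutamine, 37 °C 5% CO2; seeded 5×10^3/well the day before, washed with PBS, fresh medium. Compounds 0.1–100 μM, 48 h; MTT 4 h at 37 °C, formazan dissolved in DMSO, OD 570 nm. GI50 from dose-survival curves; three experiments in triplicate.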

The target in data set [10] is T2, Polyunsaturated fatty acid 5-lipoxygenase (Homo sapiens) (UniProt P09917).
T2 sequence (whole entry): T1 sequence (P09917 whole entry)
In words: Irreversible inhibition of 5-LOX assessed as decrease in oxygen concentration using arachidonic acid as substrate measured after dilution by polarigraphic method with Clark's oxygen electrode.

A further data set has as its system HaCaT. In words: Cytotoxicity against human HaCaT cells at up to 100 uM after 48 hrs by MTT assay. Type of data set: cell-based. The method in brief:
as §3
In general terms: Formazan colour is commonly taken as a measure of viable cells.

Another data set concerns COLO 205. In words: Growth inhibition of human COLO205 cells after 48 hrs by MTT assay. Type of data set: functional. The conditions noted are these: COLO 205, 48 h. A digest of the protocol: as §3
Another data set concerns HepG2. In words: Growth inhibition of human HepG2 cells after 48 hrs by MTT assay. The conditions noted are these: HepG2, 48 h. The class given is functional. The method in brief: as §3
Data set [11] deals with T2, Polyunsaturated fatty acid 5-lipoxygenase (Homo sapiens). In words: Inhibition of 5-LOX assessed as decrease in oxygen concentration using arachidonic acid as substrate by polarigraphic method with Clark's oxygen electrode in presence of 0.1 mg/mL BSA. A digest of the protocol: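 Oxygen-electrode 5-LOX assay (phosphate pH 6.3, 25 °C) with enzyme pre-incubated with BSA 0.1 mg/mL plus compound before starting with arachidonic acid 133 μM; reduced inhibition taken as sign of non-specific binding. AA-861 control.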

For data set [12] the target is unchanged. In words: Irreversible inhibition of 5-LOX assessed as decrease in oxygen concentration using arachidonic acid as substrate at 10-fold increased enzyme concentration pre-incubated for 5 mins before substrate addition by polarigraphic method with Clark's oxygen electrode. A digest of the protocol:
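Oxygen-electrode 5-LOX assay run with 10-fold excess enzyme: enzyme and compound incubated 5 min, then reaction initiated with arachidonic acid 133 μM; AA-861 control.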

`CCCC(O)C#CCOCc1ccccc1` (stereo not given) displayed an IC50 in data set [1] of 760 µM.

`Cc1ccc(-c2cc(C(F)(F)F)nn2-c2ccc(S(N)(=O)=O)cc2)cc1`: the inhibition entry in the data set with Mus musculus [2], in the data set with Mus musculus [3], in the data set with Mus musculus [4], with Mus musculus [6], in the data set with Mus musculus [7] and in the data set on Mus musculus [8] was “Active” in each case. Further, in the data set on Mus musculus [5], the outcome was Active.

As to `COc1ccc(C(O)C#CCOCc2ccc(SC)cc2)cc1OC` (stereo not given), the IC50 in [9] was found to be 80 µM.

As for `CSc1ccc(COCC#CC(O)c2ccc(F)cc2)cc1` (stereo not given), the figures for the GI50 in the data set with MDA-MB-231, in the data set on COLO 205 and in the data set on HepG2 were 20 µM, 22 µM and 31 µM, respectively. For the same compound, the IC50 in data set [9] is 12 µM. Also, the inhibition result in data set [10] and in data set [12] was “Active” throughout. Moreover, the Activity entry with HaCaT is “Non-toxic”. The fold change (FC) in [11] was determined as 1.

As to `CSc1ccc(COCC#CC(O)c2cccc([N+](=O)[O-])c2)cc1` (stereo not given), the GI50 in the data set on MDA-MB-231 was determined as 62 µM; with COLO 205 it was 71 µM; with HepG2, 54 µM. In addition, in [9], the IC50 is 62 µM.

Turning to `COc1ccc(C(O)C#CCOCc2ccc(SC)cc2)cc1` (stereo not given), the IC50 in data set [9] was > 100 µM.

On to `CSc1ccc(COCC#CC(O)c2ccc(C#N)cc2)cc1` (stereo not given), for which the results for the GI50 in the data set with MDA-MB-231, in the data set with COLO 205 and in the data set on HepG2 were 62 µM, 71 µM and 54 µM, respectively. In addition, the IC50 in data set [9] was 41 µM.

For `CCCCCC(O)C#CCOCc1ccc(SC)cc1` (stereo not given), the IC50 in data set [9] is > 100 µM.

Turning to `OC(C#CCOCc1ccccc1)c1ccccc1` (stereo not given), the IC50 in data set [9] was > 100 µM.

In the case of `COc1ccc(C(O)C#CCOCc2ccc(SC)cc2)c(OC)c1OC` (stereo not given), in data set [9], the 50% inhibitory concentration (IC50) was 72 µM.

As for `COc1cc(C(O)C#CCOCc2ccc(SC)cc2)cc(OC)c1OC` (stereo not given), the GI50 in the data set with MDA-MB-231, in the data set on COLO 205 and with HepG2 was 100 µM throughout. The IC50 in data set [9] was determined as 80 µM.

As for `COc1cccc(C(O)C#CCOCc2ccc(SC)cc2)c1OC` (stereo not given), in data set [9], the IC50 was 69 µM.

With `CC1=C(C)C(=O)C(CCCCC#CCCCC#CCO)=C(C)C1=O` [DOCEBENONE], the IC50 in [9] was found to be 1.7 µM.

As to `CSc1ccc(COCC#CC(O)c2ccc(C(C)C)cc2)cc1` (stereo not given), the inhibition entry (in the data set on Mus musculus [2]; with Mus musculus [3]; in data set [10]; in the data set with Mus musculus [4]; with Mus musculus [6]; in data set [12]) was “Active” throughout. For the same compound, the inhibition result in the data set on Mus musculus [7] and in the data set on Mus musculus [8] was “Active” throughout. For the same compound, the GI50 in the data set with MDA-MB-231 worked out at 15 µM; in the data set on COLO 205, 12 µM; with HepG2, 22 µM. For the same compound, in [9], the IC50 was determined as 8 µM. Also, in the data set on Mus musculus [5], the outcome was Active. Besides, the Activity entry in the data set on HaCaT is recorded as “Non-toxic”. Further, the fold change (FC) in [11] stood at 1.

The values are drawn from ChEMBL document CHEMBL1926547, “Structure based drug design, synthesis and evaluation of 4-(benzyloxy)-1-phenylbut-2-yn-1-ol derivatives as 5-lipoxygenase inhibitors” (Eur J Med Chem, 2012).
